This is an account of results in PMC3186881 (Chemico-biological interactions, 2011).

Molecules are shown by their SMILES. Peptide text beside a SMILES is read from it. * marks the point of attachment. Cbz = O=C(OCc1ccccc1)*; CH2F = FC*

The test system of series [1] is Jurkat cells. The series can be described thus: DNA fragmentation. Type of series: cell-based. To be noted: 24 h.
The subject of series [2] is Jurkat cells. The experiment in a line: Cell viability by trypan blue exclusion. To be noted: for cell viability (trypan blue exclusion): 100 nM. The format is cell-based.
The test system of series [3] is Jurkat cells. The series can be described thus: Intracellular hydrogen peroxide levels. The format is cell-based. The note with it: 100 nM, time course. The gist of the method:
(§1)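 Jurkat cells treated at 100 nM over a time course up to 16 h. Stained 30 min in the dark with dihydroethidine (superoxide, FL-3) or CM-H2DCF-DA (hydrogen peroxide, FL-1); flow cytometry, mean fluorescence reported. Compared with DMSO-treated cells by ANOVA and Bonferroni post-test.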

Series [4] concerns Jurkat cells. The series can be described thus: Intracellular superoxide levels. The format is cell-based. To be noted: 100 nM; for increase of intracellular superoxide compared to diluent: 16 h; for ROS levels (superoxide and hydrogen peroxide): time course. In a few lines:
as §1

Series [5] deals with chymotrypsin-like (CT-L) activity of the proteasome (Homo sapiens, UniProt P28074). The experiment in a line: Chymotrypsin-like proteasome activity in treated Jurkat cells. The format is cell-based. To be noted: for CT-L activity over time (recovery or sustained inhibition): 1 h to 16 h.
For series [6], the target named is trypsin-like (T-L) activity of the proteasome (Homo sapiens, UniProt Q99436). The series can be described thus: Trypsin-like proteasome activity in treated Jurkat cells. The format is cell-based. The gist of the method:
(§2)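 Jurkat cells dosed 1 h or 12 h at equipotent concentrations chosen from 24 h DNA-fragmentation dose-response. Caspase-like activity read as z-LLE-amc hydrolysis; trypsin-like as […] hydrolysis. Fluorescence at ex 380/em 460 nm (RFU), normalized to DMSO-treated cells as 100%. Mean ± SD of three independent experiments; two-way ANOVA with Bonferroni post-test.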

The test system of series [7] is Jurkat cells. The experiment in a line: Cell size by forward scatter versus side scatter. The format is cell-based. To be noted: 100 nM, 24 h. In a few lines: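 Jurkat cells treated 24 h, then analysed by flow cytometry. Cell size judged on forward- versus side-scatter plots, with a gate set on the DMSO control population to detect size shifts after treatment.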
Series [8] concerns β5 protein (chymotryptic-like subunit of the proteasome). The experiment in a line: β5 subunit protein level by western blot. The format is cell-based. The note with it: Jurkat cells, 100 nM, 1, 6 and 12 h. In general terms: A western blot detects proteins with antibodies after separation by electrophoresis.
The next series concerns caspase-8. The experiment in a line: Caspase-8 activation by western blot. The format is cell-based. The note with it: Jurkat cells, 6 h. The gist of the method:
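Jurkat cells treated 6 h at 100 nM. Lysates from 5x10^6 cells; 50 μg protein run on SDS-PAGE, transferred to nitrocellulose, probed with caspase-8 antibody (1:500) detecting pro- and cleaved forms, then secondary (1:5000). Antibodies in 5% milk/TBS, 0.005% Tween; ECL detection. Densitometry given as cleaved:pro-caspase-8 ratio.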

For series [9], the target named is caspase-like (C-L) activity of the proteasome (Homo sapiens, UniProt P28072). The series can be described thus: Caspase-like proteasome activity in treated Jurkat cells. The format is cell-based. To be noted: for inhibition of C-L activity: Jurkat cells, equipotent concentrations (4.5 μM NPI-2078, 1 μM NPI-2104, 25 nM marizomib). The gist of the method: as §2
For another series, the system named is PARP. The experiment in a line: PARP cleavage by western blot. To be noted: Jurkat cells, 100 nM, 16 h. Type of series: cell-based. In a few lines:
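Jurkat cells exposed to 100 nM for 16 h. Lysates from 5x10^6 cells; 50 μg protein by SDS-PAGE, nitrocellulose transfer, PARP antibody 1:2000, secondary 1:5000, diluted in 5% milk/TBS with 0.005% Tween; ECL detection. Cleaved PARP band quantified by densitometry, normalized to actin.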

The test system of series [10] is Jurkat cells. The experiment in a line: Nuclear morphology by Hoechst staining. The format is cell-based. To be noted: 100 nM, 24 h. In a few lines: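 Jurkat cells exposed 24 h at 100 nM; 10,000 cells stained with 5 μM Hoechst 33342 for 20 min, cytocentrifuged onto slides and examined by fluorescence microscopy for nuclear shrinkage and fragmentation.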
Another series concerns proteasomal activities. The note with it: leukemia cells; cited from earlier work.
The mark [11] stands for this setting: equipotent concentrations (4.5 μM NPI-2078, 1 μM NPI-2104, 25 nM marizomib), 12 h.
Setting [12] is: equipotent concentrations (4.5 μM NPI-2078, 1 μM NPI-2104, 25 nM marizomib).
[13] abbreviates: equipotent concentrations (4.5 μM NPI-2078, 1 μM NPI-2104, 25 nM marizomib), 1 h.

On to `CC(=O)N[C@@H](CS)C(=O)O` [NAC, N-acetyl cysteine, reference compound], for which, in the series with Jurkat cells [1] (24 mM NAC before 100 nM analogs), the “effect of antioxidant pretreatment on DNA fragmentation induced by LG analogs” value was “attenuated”. Also, in the series with Jurkat cells [2] (24 mM), the “toxicity as single agent” value is on record as “did not have toxic effects”. Moreover, the “effect of antioxidant pretreatment on viability loss by LG analogs” value in the series with Jurkat cells [2] (24 mM NAC before 100 nM analogs, 24 h) is given as “offered protection”.
Regarding `CC12OC(=O)C1(C(O)C1C=CCCC1)NC(=O)C2CCBr` (stereo not drawn) [NPI-2053], the “hydrogen peroxide levels compared to diluent” value with Jurkat cells [3] is recorded as “steadily increased”. For the same compound, the “increase of intracellular superoxide compared to diluent” value (from here on “increase of intracellular superoxide”) in the series with Jurkat cells [4] is “over 7 fold”.
In the case of `CC12OC(=O)C1(C(O)C1CCCCC1)NC(=O)C2CCCl` (stereo not drawn) [NPI-2056], the DNA fragmentation entry in the series on Jurkat cells [1] (100 nM) is reported as “less DNA fragmentation”. Also, the “cell viability (trypan blue exclusion)” value in the series on Jurkat cells [2] (24 h) is “more viable cells”. Besides, in series [5] (100 nM), the “CT-L activity over time (recovery or sustained inhibition)” value is on record as “partial recovery”. The “hydrogen peroxide levels compared to diluent” value with Jurkat cells [3] is given as “steadily increased”. In the series on Jurkat cells [4], the “increase of intracellular superoxide” value is recorded as “over 7 fold”.
Regarding `CC12OC(=O)C1(C(O)C1C=CCCC1)NC(=O)C2CCI` (stereo not drawn) [NPI-2070], the “hydrogen peroxide levels compared to diluent” value in the series with Jurkat cells [3] is given as “steadily increased”. For the same compound, the “increase of intracellular superoxide” value in the series with Jurkat cells [4] was “over 7 fold”.
In the case of `CC12OC(=O)C1(C(O)C1C=CCCC1)NC(=O)C2CCN=[N+]=[N-]` (stereo not drawn) [NPI-2078], the “inhibition of T-L activity” value in series [6] (setting [11]) was around 5%. Besides, the “change in cell size compared to control population” value with Jurkat cells [7] is recorded as “did not show a large change in cell size”. Moreover, the “level of β5 protein” value in series [8] is “Neither inhibitor decreased levels of β5 protein”. The “cell viability (trypan blue exclusion)” value in the series on Jurkat cells [2] (24 h) was “did not affect viability”. Further, in the series with caspase-8 (setting [12]), the “caspase-8 activation (cleavage of pro-caspase-8)” value (“caspase-8 activation” below) is “caspase-8 activation occurred”. For the same compound, the “CT-L activity, % of control” value in [5] (setting [13]) came out at 10%. The “inhibition of CT-L activity” value in series [5] (setting [11]) was found to be 70%. Besides, the “inhibition of C-L activity” value in series [9] (1 h) is given as at least 95%; in [9] (12 h), above 65%. In the series on Jurkat cells [4], the “ROS levels (superoxide and hydrogen peroxide)” value is “weak”.
Turning to `CC12OC(=O)C1(C(O)C1C=CCCC1)NC(=O)C2CCSC#N` (stereo not drawn) [NPI-2104], the “inhibition of T-L activity” value in series [6] (equipotent concentrations (1 μM NPI-2104, 25 nM marizomib), 1 h) is given as 11%; in series [6] (setting [11]), above 30%. The “cell viability (trypan blue exclusion)” value in the series with Jurkat cells [2] (24 h) was “did not affect viability”. Also, the entries for the “caspase-8 activation” value in the series with caspase-8 (100 nM) and in the series with caspase-8 (setting [12]) were “weakly activated” and “caspase-8 activation occurred”, respectively. The “inhibition of CT-L activity” value in series [5] (100 nM, 1 h) is reported as “about 90%”; in series [5] (setting [11]), 70%. Further, the “CT-L activity over time (recovery or sustained inhibition)” value in series [5] (100 nM) is recorded as “recovered”. The “CT-L activity, % of control” value is 64.5% in series [5] (100 nM, 12 h); 28.6% in series [5] (equipotent concentration (1 μM NPI-2104), 12 h); 10% in series [5] (setting [13]). Also, the “inhibition of C-L activity” value is at least 95% in series [9] (1 h) and above 65% in series [9] (12 h). The “ROS levels (superoxide and hydrogen peroxide)” value in the series with Jurkat cells [4] is reported as “weak”.
`Cc1ccc(S(=O)(=O)OCCC2C(=O)NC3(C(O)C4C=CCCC4)C(=O)OC23C)cc1` (stereo not drawn) [NPI-2151]: the “hydrogen peroxide levels compared to diluent” value with Jurkat cells [3] is given as “steadily increased”. In addition, the “increase of intracellular superoxide” value with Jurkat cells [4] is listed as “over 7 fold”.
Usually inhibition stands for how much of the control response was suppressed. On to `C[C@@]12OC(=O)[C@]1([C@@H](O)[C@@H]1C=CCCC1)NC(=O)[C@@H]2CCCl` [marizomib, Marizomib, reference compound], for which the “change in cell size compared to control population” value in the series with Jurkat cells [7] was “altered cell size”. In addition, the “level of β5 protein” value in series [8] was “Neither inhibitor decreased levels of β5 protein”. The PARP cleavage result with PARP was “PARP cleavage occurred”. Also, the “caspase-8 activation” value in the series with caspase-8 (setting [12]) is “caspase-8 activation occurred”. Also, in [5] (setting [11]), the “inhibition of CT-L activity” value was “sustained”. In addition, the “nuclear morphology (Hoechst staining)” value in the series on Jurkat cells [10] is “shrinkage and fragmentation of the DNA”. Moreover, in series [9] (12 h), the “inhibition of C-L activity” value is reported as “sustained”. For the same compound, the inhibition at 0.025 µM in series [9] (Jurkat, read-out: inhibition of C-L activity) came to 88%. The “profile of inhibition of proteasome activities” value in the series on proteasomal activities is “blocking the CT-L and C-L activities potently, while T-L activity is inhibited to a lesser extent”.
`CC[C@H](C)[C@H](NC(=O)OCc1ccccc1)C(=O)N[C@@H](CCC(=O)OC)C(=O)N[C@H](C(=O)N[C@@H](CC(=O)OC)C(=O)CF)[C@@H](C)O` [z-IETD-fmk] (Cbz-IE(OMe)TD(OMe)-CH2F): the “effect of caspase-8 inhibitor pretreatment on analog-induced DNA fragmentation” value in the series with Jurkat cells [1] (25 μM z-IETD-fmk 30 min before 100 nM analogs) is on record as “prevented”.
